According to paper PMC4716659 (European journal of medicinal chemistry, 2015):
Values after ≈ are worked out from the molar mass of the structure shown. “Also recorded” adds a separate entry of the source.

What was measured:
[1] = system: methicillin-resistant Staphylococcus aureus (MRSA) ATCC 43300; experiment: MIC, broth microdilution; type: cell-based; conditions: MRSA ATCC 43300
[2] = system: S. aureus VRS4 (VRSA); experiment: MBC, plating onto TSA; type: cell-based, Staphylococcus aureus
[3] = system: S. aureus USA300 (MRSA); experiment: MBC, plating onto TSA; type: cell-based, Staphylococcus aureus
[4] = system: two VISA isolates; experiment: MIC against VISA isolates; type: cell-based; conditions: Staphylococcus aureus
[5] = system: S. aureus NRS37 (VISA); experiment: MBC, plating onto TSA; type: cell-based, Staphylococcus aureus
[6] = system: S. aureus NRS37 (VISA); experiment: MIC, broth microdilution; type: cell-based, Staphylococcus aureus
[7] = system: S. aureus VRS4 (VRSA); experiment: MIC, broth microdilution; type: cell-based, Staphylococcus aureus
[8] = system: S. aureus NRS1 (VISA); experiment: MIC, broth microdilution; type: cell-based, Staphylococcus aureus
[9] = system: S. aureus VRS5 (VRSA); experiment: MBC, plating onto TSA; type: cell-based, Staphylococcus aureus
[10] = system: S. aureus NRS194 (MRSA); experiment: MIC, broth microdilution; type: cell-based, Staphylococcus aureus
[11] = system: S. aureus USA 400 (MRSA); experiment: MBC, plating onto TSA; type: cell-based, Staphylococcus aureus
[12] = system: S. aureus USA 400 (MRSA); experiment: MIC, broth microdilution; type: cell-based, Staphylococcus aureus
[13] = system: S. aureus USA300 (MRSA); experiment: MIC, broth microdilution; type: cell-based, Staphylococcus aureus
[14] = system: S. aureus NRS1 (VISA); experiment: MBC, plating onto TSA; type: cell-based, Staphylococcus aureus
[15] = system: S. aureus NRS19 (VISA); experiment: MIC, broth microdilution; type: cell-based, Staphylococcus aureus
[16] = system: S. aureus USA500 (MRSA); experiment: MIC, broth microdilution; type: cell-based, Staphylococcus aureus
[17] = system: S. aureus NRS19 (VISA); experiment: MBC, plating onto TSA; type: cell-based, Staphylococcus aureus
[18] = system: S. aureus NRS107 (MRSA); experiment: MIC, broth microdilution; type: cell-based, Staphylococcus aureus
[19] = system: human embryonic kidney (HEK293) cell line; experiment: In vitro cytotoxicity, MTS assay; conditions: 40 μg/mL
[20] = system: S. aureus ATCC 43300 (MRSA); experiment: MBC, plating onto TSA; type: cell-based, Staphylococcus aureus
[21] = system: S. aureus VRS1 (VRSA); experiment: MIC, broth microdilution; type: cell-based, Staphylococcus aureus
[22] = system: S. aureus NRS119 (MRSA); experiment: MBC, plating onto TSA; type: cell-based, Staphylococcus aureus
[23] = system: S. aureus NRS119 (MRSA); experiment: MIC, broth microdilution; type: cell-based, Staphylococcus aureus
[24] = system: S. aureus NRS107 (MRSA); experiment: MBC, plating onto TSA; type: cell-based, Staphylococcus aureus
[25] = system: S. aureus VRS5 (VRSA); experiment: MIC, broth microdilution; type: cell-based, Staphylococcus aureus
[26] = system: S. aureus USA500 (MRSA); experiment: MBC, plating onto TSA; type: cell-based, Staphylococcus aureus
[27] = system: S. aureus VRS1 (VRSA); experiment: MBC, plating onto TSA; type: cell-based, Staphylococcus aureus
[28] = system: S. aureus NRS194 (MRSA); experiment: MBC, plating onto TSA; type: cell-based, Staphylococcus aureus
[29] = system: MRSA USA300; experiment: Time-kill analysis; type: cell-based, Staphylococcus aureus; conditions: MRSA USA300, 3 × MIC, 37 °C
Procedure, shortened: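 Late-log-phase cells diluted to ~1 × 10^8 CFU/mL in MHB and exposed to test compound or vancomycin in triplicate at 37 °C. 20 μL samples taken at 0, 2, 4, 6, 8, 10, 12 and 24 h, serially diluted in PBS, and plated on TSA. Plates incubated 18–20 h at 37 °C, then viable CFU/mL counted. Data given as mean ± standard deviation.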

[30] = Microsomal stability analysis
[31] = Staphylococcus aureus, ATCC43300|MRSA
[32] = Staphylococcus aureus, MRSA|USA300
[33] = Staphylococcus aureus, NRS37|VISA
[34] = Staphylococcus aureus, NRS1|VISA
[35] = Staphylococcus aureus, MRSA|NRS194
[36] = Staphylococcus aureus, MRSA|USA400
[37] = Staphylococcus aureus, NRS19|VISA
[38] = Staphylococcus aureus, MRSA|USA500
[39] = Staphylococcus aureus, MRSA|NRS107
[40] = Staphylococcus aureus, MRSA|NRS119
[41] = human liver microsomes, with NADPH

SMILES: CC(=O)c1sc(-c2ccc(-c3ccc(F)cc3)cc2)nc1C [21b, 1-(2-(4′-Fluoro-[1,1′-biphenyl]-4-yl)-4-methylthiazol-5-yl)ethanone]
- MIC [1, 31]: > 39.8 µg/mL

SMILES: CC(=O)c1sc(-c2ccc(-c3ccc(C(F)(F)F)cc3)cc2)nc1C [21c, 1-(4-Methyl-2-(4′-(trifluoromethyl)-[1,1′-biphenyl]-4-yl)thiazol-5-yl)ethanone]
- MIC [1, 31]: > 46.2 µg/mL

SMILES: [H]/N=C(\N)NN=C(C)c1sc(-c2ccc(-c3ccc(O)cc3)cc2)nc1C [22a, (E)-2-(1-(2-(4′-Hydroxy-[1,1′-biphenyl]-4-yl)-4-methylthiazol-5-yl)ethylidene)hydrazinecarboximidamide]
- MIC [1]: >46.7 µg/mL
- MIC [1, 31]: > 36.9 µg/mL

SMILES: [H]/N=C(\N)NN=C(C)c1sc(-c2ccc(-c3ccc(F)cc3)cc2)nc1C [22b, (E)-2-(1-(2-(4′-Fluoro-[1,1′-biphenyl]-4-yl)-4-methylthiazol-5-yl)ethylidene)hydrazinecarboximidamide]
- MBC ([2]; Staphylococcus aureus, VRSA): 2.9 µg/mL (≈ 7.89 µM)
- MBC [3, 32]: 5.9 µg/mL (≈ 16.1 µM)
- MIC [4]: 2.9 to 5.9 µg/mL (≈ 7.89 to 16.1 µM)
- MBC [5, 33]: 5.9 µg/mL (≈ 16.1 µM)
- MIC [6, 33]: 2.9 µg/mL (≈ 7.89 µM)
- MIC ([7]; Staphylococcus aureus, VRSA): 2.9 µg/mL (≈ 7.89 µM)
- MIC [8, 34]: 2.9 µg/mL (≈ 7.89 µM)
- MBC ([9]; Staphylococcus aureus, VRSA): 2.9 µg/mL (≈ 7.89 µM)
- MIC [10, 35]: 5.9 µg/mL (≈ 16.1 µM)
- MBC [11, 36]: 11.7 µg/mL (≈ 31.8 µM)
- MIC [1, 31]: 5.9 µg/mL (≈ 16.1 µM)
- MIC [12, 36]: 5.9 µg/mL (≈ 16.1 µM)
- MIC [13, 32]: 5.9 µg/mL (≈ 16.1 µM)
- MBC [14, 34]: 2.9 µg/mL (≈ 7.89 µM)
- MIC [15, 37]: 5.9 µg/mL (≈ 16.1 µM)
- MIC [16, 38]: 5.9 µg/mL (≈ 16.1 µM)
- MBC [17, 37]: 5.9 µg/mL (≈ 16.1 µM)
- MIC [18, 39]: 2.9 µg/mL (≈ 7.89 µM)
- toxicity to mammalian cells (MTS assay) [19]: toxic
- MBC [20, 31]: 5.9 µg/mL (≈ 16.1 µM)
- MIC ([21]; Staphylococcus aureus, VRSA): 2.9 µg/mL (≈ 7.89 µM)
- MBC [22, 40]: 11.7 µg/mL (≈ 31.8 µM)
- MIC [23, 40]: 5.9 µg/mL (≈ 16.1 µM)
- MBC [24, 39]: 5.9 µg/mL (≈ 16.1 µM)
- MIC ([25]; Staphylococcus aureus, VRSA): 2.9 µg/mL (≈ 7.89 µM)
- MBC [26, 38]: 5.9 µg/mL (≈ 16.1 µM)
- MBC ([27]; Staphylococcus aureus, VRSA): 2.9 µg/mL (≈ 7.89 µM)
- MBC [28, 35]: 11.7 µg/mL (≈ 31.8 µM)

SMILES: [H]/N=C(\N)NN=C(C)c1sc(-c2ccc(-c3ccc(C(C)=O)cc3)cc2)nc1C [22d, (E)-2-(1-(2-(4′-Acetyl-[1,1′-biphenyl]-4-yl)-4-methylthiazol-5-yl)ethylidene)hydrazinecarboximidamide]
- MBC ([2]; Staphylococcus aureus, VRSA): 3.1 µg/mL (≈ 7.92 µM)
- MBC [3, 32]: 6.3 µg/mL (≈ 16.1 µM)
- MBC [5, 33]: 6.3 µg/mL (≈ 16.1 µM)
- MIC [6, 33]: 3.1 µg/mL (≈ 7.92 µM)
- MIC ([7]; Staphylococcus aureus, VRSA): 1.6 µg/mL (≈ 4.09 µM)
- MIC [8, 34]: 6.3 µg/mL (≈ 16.1 µM)
- MBC ([9]; Staphylococcus aureus, VRSA): 6.3 µg/mL (≈ 16.1 µM)
- MIC [10, 35]: 6.3 µg/mL (≈ 16.1 µM)
- MBC [11, 36]: 6.3 µg/mL (≈ 16.1 µM)
- MIC [1, 31]: 6.3 µg/mL (≈ 16.1 µM)
- MIC [12, 36]: 6.3 µg/mL (≈ 16.1 µM)
- MIC [13, 32]: 6.3 µg/mL (≈ 16.1 µM)
- MBC [14, 34]: 6.3 µg/mL (≈ 16.1 µM)
- MIC [15, 37]: 12.5 µg/mL (≈ 31.9 µM)
- MIC [16, 38]: 6.3 µg/mL (≈ 16.1 µM)
- MBC [17, 37]: 12.5 µg/mL (≈ 31.9 µM)
- MIC [18, 39]: 6.3 µg/mL (≈ 16.1 µM)
- toxicity to mammalian cells (MTS assay) [19]: not toxic; also recorded: improved toxicity profile
- MBC [20, 31]: 6.3 µg/mL (≈ 16.1 µM)
- MIC ([21]; Staphylococcus aureus, VRSA): 3.1 µg/mL (≈ 7.92 µM)
- MBC [22, 40]: 12.5 µg/mL (≈ 31.9 µM)
- MIC [23, 40]: 6.3 µg/mL (≈ 16.1 µM)
- MBC [24, 39]: 12.5 µg/mL (≈ 31.9 µM)
- MIC ([25]; Staphylococcus aureus, VRSA): 6.3 µg/mL (≈ 16.1 µM)
- MBC [26, 38]: 6.3 µg/mL (≈ 16.1 µM)
- MBC ([27]; Staphylococcus aureus, VRSA): 3.1 µg/mL (≈ 7.92 µM)
- MBC [28, 35]: 6.3 µg/mL (≈ 16.1 µM)

SMILES: [H]/N=C(/N)NN=C(C)c1sc(-c2ccc(C#CCCCC)cc2)nc1C [compound 5, (Z)-2-(1-(2-(4-(Hex-1-yn-1-yl)phenyl)-4-methylthiazol-5-yl)ethylidene) hydrazinecarboximidamide]
- MBC ([2]; VRS4 (VRSA)): 2.8 µg/mL (≈ 7.92 µM)
- MBC ([3]; USA300 (MRSA)): 1.4 µg/mL (≈ 3.96 µM)
- MBC ([5]; NRS37 (VISA)): 1.4 µg/mL (≈ 3.96 µM)
- MIC ([6]; NRS37 (VISA)): 1.4 µg/mL (≈ 3.96 µM)
- MIC ([7]; VRS4 (VRSA)): 1.4 µg/mL (≈ 3.96 µM)
- MIC ([8]; NRS1 (VISA)): 0.7 µg/mL (≈ 1.98 µM)
- MBC ([9]; VRS5 (VRSA)): 2.8 µg/mL (≈ 7.92 µM)
- MIC ([10]; NRS194 (MRSA)): 1.4 µg/mL (≈ 3.96 µM)
- MBC ([11]; USA 400 (MRSA)): 1.4 µg/mL (≈ 3.96 µM)
- MIC [1]: 1.4 µg/mL (≈ 3.96 µM)
- MIC ([12]; USA 400 (MRSA)): 1.4 µg/mL (≈ 3.96 µM)
- MIC ([13]; USA300 (MRSA)): 1.4 µg/mL (≈ 3.96 µM)
- MBC ([14]; NRS1 (VISA)): 0.7 µg/mL (≈ 1.98 µM)
- MIC ([15]; NRS19 (VISA)): 1.4 µg/mL (≈ 3.96 µM)
- MIC ([16]; USA500 (MRSA)): 1.4 µg/mL (≈ 3.96 µM)
- time to completely eradicate MRSA growth [29]: ≤ 4 h
- MBC ([17]; NRS19 (VISA)): 1.4 µg/mL (≈ 3.96 µM)
- MIC ([18]; NRS107 (MRSA)): 1.4 µg/mL (≈ 3.96 µM)
- MBC ([20]; ATCC 43300 (MRSA)): 1.4 µg/mL (≈ 3.96 µM)
- MIC ([21]; VRS1 (VRSA)): 1.4 µg/mL (≈ 3.96 µM)
- MBC ([22]; NRS119 (MRSA)): 1.4 µg/mL (≈ 3.96 µM)
- MIC ([23]; NRS119 (MRSA)): 1.4 µg/mL (≈ 3.96 µM)
- MBC ([24]; NRS107 (MRSA)): 1.4 µg/mL (≈ 3.96 µM)
- MIC ([25]; VRS5 (VRSA)): 2.8 µg/mL (≈ 7.92 µM)
- MBC ([26]; USA500 (MRSA)): 1.4 µg/mL (≈ 3.96 µM)
- NADPH-dependent CLint [30, 41]: 3.7 µL/min/mg
- NADPH-dependent T1/2 [30, 41]: >240 min
- NADPH-free T1/2 ([30]; human liver microsomes, without NADPH): >240 min
- half-life ([30]; pooled human liver microsomes): exceeds 4 hours
- MBC ([27]; VRS1 (VRSA)): 1.4 µg/mL (≈ 3.96 µM)
- MBC ([28]; NRS194 (MRSA)): 1.4 µg/mL (≈ 3.96 µM)

SMILES: [H]/N=C(\N)NN=C(C)c1sc(-c2ccc(C#CCCCCCCC)cc2)nc1C [compound 7, (E)-2-(1-(4-Methyl-2-[4-(non-1-yn-1-yl)phenyl]thiazol-5-yl)ethylidene)hydrazinecarboximidamide]
- MIC [1, 31]: 12.6 µg/mL (≈ 31.9 µM)

SMILES: CCCCc1ccc(-c2nc(C)c(C(N)=O)s2)cc1 [compound 9, 2-(4-Butylphenyl)-4-methylthiazole-5-carboxamide]
- MIC [1, 31]: > 35.1 µg/mL
